Experimental data pooled from the literature.
Target: Membrane-associated tyrosine- and threonine-specific cdc2-inhibitory kinase (PKMYT1, Homo sapiens, UniProt Q99640)
Sequence (Q99640 1-499, as in one of the studies): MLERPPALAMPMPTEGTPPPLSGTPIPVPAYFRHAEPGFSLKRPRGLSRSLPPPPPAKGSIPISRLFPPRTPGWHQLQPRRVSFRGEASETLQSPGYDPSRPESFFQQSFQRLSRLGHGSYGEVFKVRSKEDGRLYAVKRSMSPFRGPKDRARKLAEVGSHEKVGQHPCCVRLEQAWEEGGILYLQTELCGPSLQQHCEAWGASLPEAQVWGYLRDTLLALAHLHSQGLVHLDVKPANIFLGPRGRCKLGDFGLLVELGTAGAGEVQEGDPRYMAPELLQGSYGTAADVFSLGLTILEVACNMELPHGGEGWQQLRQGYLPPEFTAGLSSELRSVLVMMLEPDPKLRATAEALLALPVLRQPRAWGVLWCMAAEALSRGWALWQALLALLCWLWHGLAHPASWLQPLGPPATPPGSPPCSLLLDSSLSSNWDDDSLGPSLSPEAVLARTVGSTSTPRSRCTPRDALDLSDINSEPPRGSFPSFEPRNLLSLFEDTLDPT

| SMILES | assay | conditions | remaining binding |
| --- | --- | --- | --- |
| CN(CCCC(F)(F)F)c1nccc(-c2cnn3ncccc23)n1 | binding | 1 µM | 93% |
| CNC(=O)[C@@H]1CC[C@@H](n2c(-c3ccc4cnccc4c3)nc3ccc(C(=O)NCc4cccc(C(N)=O)c4)cc32)C1 | binding, competition with immobilised ligand | 1 µM | 100% |
| N[C@@H]1CCN(c2nccc(-c3cnn4ncccc34)n2)C1 | binding | 1 µM | 100% |
| CN1CCN(c2cnc3c(C4CCN(C(=O)c5ccc(OC(F)(F)F)cc5N)CC4)ncnc3c2)CC1 | cell-free assay, competition with immobilised ligand | 1 µM | 100% |
| CC1CCCN1c1nccc(-c2cnn3ncccc23)n1 (centres unmarked) | binding | 1 µM | 97% |
| Cn1nc(C(F)(F)F)cc1-c1cnc(N2CCc3cc(S(=O)(=O)Nc4c(F)cc(Cl)cc4F)cc(N4CCCC4=O)c32)nc1 | cell-free assay, competition with immobilised ligand | 1 µM | 93% |
| Cc1cnn2ncc(-c3ccnc(N(C)C)n3)c2c1 | binding | 1 µM | 100% |
| O=C(Nc1cccnn1)N1CC(C/C=C/c2cncc(Oc3ccc(C(F)(F)F)cn3)n2)C1 | cell-free assay, competition with immobilised ligand | 1 µM | 100% |
| Nc1ncc2c(n1)-c1c([nH]c3ccc(C#CC4CC4)cc13)CCCC2 | binding, competition with immobilised ligand | 1 µM | 98% |
| O=C(c1ccc(Nc2nccc(-c3cc4ccccc4s3)n2)cc1)N1CCC(N2CCCC2)CC1 | binding, competition with immobilised ligand | 1 µM | 70% |
| C[C@H]1CCN(c2nccc(-c3cnn4ncccc34)n2)C1 | binding | 1 µM | 100% |
| CCOC(=O)c1cc2cc(-c3cc(C(=O)NCc4ccc(C(=O)O)cc4)nn3C)ccc2[nH]1 | cell-free assay, competition with immobilised ligand | 0.1 µM | 100% |
| O=C(NCCCN1CCOCC1)c1ccc(Nc2ncc(Cl)c(-c3ccc(Cl)s3)n2)cc1 | binding, competition with immobilised ligand | 1 µM | 100% |
| O=C1CCc2cc(Nc3cc(OC4CCOCC4)c([N+](=O)[O-])cc3Cl)ccc2N1 | cell-free assay, competition with immobilised ligand | 1 µM | 79% |
| c1cncc(-c2cccc(Nc3nccc(NC4CCCCC4)n3)c2)c1 | binding, competition with immobilised ligand | 10 µM | 96% |
| CN(c1nccc(-c2cnn3ncccc23)n1)C1CC1 | binding | 1 µM | 88% |
| FC(F)(F)Oc1cccc(-c2cnc3ccc(-c4ccncc4)nn23)c1 | cell-free assay, competition with immobilised ligand | 5 µM | 67% |
| O=C(Nc1ccc(Oc2ccc(F)cc2)cc1)N1CCc2ncccc2[C@H]1c1ccc(F)cc1 | cell-free assay, competition with immobilised ligand | 1 µM | 63% |
| O=C(c1ccc(Nc2ncc(Cl)c(-c3cc4ccccc4s3)n2)cc1)N1CCC(N2CCCC2)CC1 | binding, competition with immobilised ligand | 1 µM | 87% |
| O=C(Nc1c[nH]nc1C(=O)NC1CCNCC1)c1cc(F)cc(F)c1 | binding, competition with immobilised ligand | 1 µM | 83% |
